Activity calls are given as the source filed them. No cut-off for these calls is given here.
Legend:
[1] = target: T1, Histone-lysine N-methyltransferase NSD2 (Homo sapiens, UniProt O96028); test: Binding affinity to NSD2 PWWP1 domain (unknown origin) assessed as dissociation constant by surface plasmon resonance analysis
T1 sequence (O96028 whole entry): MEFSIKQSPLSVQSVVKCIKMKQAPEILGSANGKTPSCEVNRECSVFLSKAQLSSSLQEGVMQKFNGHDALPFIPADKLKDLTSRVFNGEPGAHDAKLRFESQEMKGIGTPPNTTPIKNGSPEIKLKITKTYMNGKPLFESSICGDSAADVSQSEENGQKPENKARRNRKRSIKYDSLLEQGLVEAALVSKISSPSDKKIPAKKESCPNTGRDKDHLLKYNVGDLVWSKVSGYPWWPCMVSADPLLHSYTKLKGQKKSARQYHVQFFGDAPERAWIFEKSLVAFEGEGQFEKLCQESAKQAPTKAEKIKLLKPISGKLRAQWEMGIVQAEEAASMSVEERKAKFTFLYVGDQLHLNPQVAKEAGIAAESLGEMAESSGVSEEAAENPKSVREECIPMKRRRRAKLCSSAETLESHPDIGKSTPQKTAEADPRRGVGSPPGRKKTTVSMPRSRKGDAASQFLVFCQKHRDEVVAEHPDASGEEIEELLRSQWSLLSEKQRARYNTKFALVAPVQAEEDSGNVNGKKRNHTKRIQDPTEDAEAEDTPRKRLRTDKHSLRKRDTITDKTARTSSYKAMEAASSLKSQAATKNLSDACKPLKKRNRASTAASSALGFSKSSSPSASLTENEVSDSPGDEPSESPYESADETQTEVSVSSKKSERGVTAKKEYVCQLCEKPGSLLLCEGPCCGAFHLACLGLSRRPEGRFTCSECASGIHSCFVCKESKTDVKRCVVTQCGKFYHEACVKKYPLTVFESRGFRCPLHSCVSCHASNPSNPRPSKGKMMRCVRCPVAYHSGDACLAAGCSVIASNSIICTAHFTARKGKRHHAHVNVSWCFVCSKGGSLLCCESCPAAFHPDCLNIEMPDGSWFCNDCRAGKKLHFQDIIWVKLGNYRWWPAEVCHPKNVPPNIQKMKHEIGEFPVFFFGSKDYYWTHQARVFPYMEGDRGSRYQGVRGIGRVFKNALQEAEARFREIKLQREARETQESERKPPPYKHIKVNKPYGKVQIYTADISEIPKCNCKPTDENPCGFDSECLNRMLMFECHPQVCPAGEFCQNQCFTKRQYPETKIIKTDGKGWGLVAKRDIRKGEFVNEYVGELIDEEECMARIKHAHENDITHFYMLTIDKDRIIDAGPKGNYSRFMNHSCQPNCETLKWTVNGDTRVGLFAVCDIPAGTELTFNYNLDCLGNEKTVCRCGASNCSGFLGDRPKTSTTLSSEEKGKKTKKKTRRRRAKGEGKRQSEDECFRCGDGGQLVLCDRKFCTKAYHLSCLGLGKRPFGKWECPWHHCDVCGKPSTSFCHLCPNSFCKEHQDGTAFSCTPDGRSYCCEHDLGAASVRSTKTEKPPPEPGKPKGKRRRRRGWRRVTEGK
Procedure, shortened: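 SPR in single-cycle kinetics, HBS-EP buffer (20 mM HEPES pH 7.4, 150 mM NaCl, 3 mM EDTA, 0.05% Tween-20) with 5% DMSO. Ten concentrations from 200 μM top, twofold dilutions. Contact time 60 s, dissociation 120 s, flow 75 μL/min; Kd derived.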

[2] = target: T2, Zinc finger MYND domain-containing protein 11 (Homo sapiens) (UniProt Q15326); test: Binding affinity to ZMYND11 PWWP1 domain (unknown origin) assessed as aggregation temperature at 400 uM by heating at 25 to 85 degC by differential static light scattering method
T2 sequence (whole entry): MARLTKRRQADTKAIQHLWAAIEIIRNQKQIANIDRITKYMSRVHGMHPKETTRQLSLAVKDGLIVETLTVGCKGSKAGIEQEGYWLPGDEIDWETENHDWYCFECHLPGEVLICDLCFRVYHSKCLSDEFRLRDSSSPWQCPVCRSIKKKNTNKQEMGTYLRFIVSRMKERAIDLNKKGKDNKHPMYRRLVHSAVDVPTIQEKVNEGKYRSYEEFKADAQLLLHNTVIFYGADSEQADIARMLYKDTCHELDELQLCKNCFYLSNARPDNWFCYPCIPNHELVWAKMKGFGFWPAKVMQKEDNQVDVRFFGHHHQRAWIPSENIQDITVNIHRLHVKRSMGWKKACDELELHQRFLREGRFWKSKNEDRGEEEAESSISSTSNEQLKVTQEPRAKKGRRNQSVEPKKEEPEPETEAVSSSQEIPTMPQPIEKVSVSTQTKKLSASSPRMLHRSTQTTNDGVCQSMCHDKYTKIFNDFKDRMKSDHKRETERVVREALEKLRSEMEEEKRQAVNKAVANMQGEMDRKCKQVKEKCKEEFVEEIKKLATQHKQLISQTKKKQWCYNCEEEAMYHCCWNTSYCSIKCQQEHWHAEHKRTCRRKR

[3] = target: T3, Zinc finger CW-type PWWP domain protein 1 (Homo sapiens) (UniProt Q9H0M4); test: Binding affinity to ZCWPW1 PWWP1 domain (unknown origin) assessed as aggregation temperature at 400 uM by heating at 25 to 85 degC by differential static light scattering method
T3 sequence (whole entry): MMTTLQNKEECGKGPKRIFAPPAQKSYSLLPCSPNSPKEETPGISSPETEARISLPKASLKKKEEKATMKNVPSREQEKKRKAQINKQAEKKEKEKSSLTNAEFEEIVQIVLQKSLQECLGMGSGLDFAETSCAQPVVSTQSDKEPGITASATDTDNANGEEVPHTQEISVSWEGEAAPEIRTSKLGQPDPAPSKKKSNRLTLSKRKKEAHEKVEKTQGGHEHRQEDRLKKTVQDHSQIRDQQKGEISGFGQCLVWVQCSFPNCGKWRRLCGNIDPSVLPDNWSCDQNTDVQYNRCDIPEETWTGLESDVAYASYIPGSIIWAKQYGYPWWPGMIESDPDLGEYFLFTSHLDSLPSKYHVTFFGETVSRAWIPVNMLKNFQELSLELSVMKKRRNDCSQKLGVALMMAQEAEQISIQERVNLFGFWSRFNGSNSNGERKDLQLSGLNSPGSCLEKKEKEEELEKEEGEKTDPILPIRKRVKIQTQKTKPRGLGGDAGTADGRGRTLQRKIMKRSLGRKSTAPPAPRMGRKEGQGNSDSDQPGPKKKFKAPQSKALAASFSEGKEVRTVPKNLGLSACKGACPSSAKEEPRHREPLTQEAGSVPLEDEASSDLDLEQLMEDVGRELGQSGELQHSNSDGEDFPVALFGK

N#Cc1ccc(C(C(N)=O)N2CCC2c2ccc(Cl)cc2)cc1 (stereo not drawn)
Kd [1]: 41 µM | Activity [2]: inactive | Activity [3]: inactive
